Test results reported in ChEMBL document CHEMBL4118076, “Azide-alkyne cycloaddition towards 1H-1,2,3-triazole-tethered gatifloxacin and isatin conjugates: Design, synthesis and in vitro anti-mycobacterial evaluation” (Eur J Med Chem, 2017).
Converted amounts (≈) assume the structure as drawn.

Experiments:
[1] = test system: Mycobacterium tuberculosis; test: Antimycobacterial activity against Mycobacterium tuberculosis H37Rv after 3 to 7 days by rapid direct susceptibility test; format: functional
In short: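 Two-fold DMSO dilutions, 0.0125 to 200 μg/mL for H37Rv and 0.062 to 128 μg/mL for the MDR strain (resistant to INH, RIF and ethambutol), mixed with suspension containing 4×10^-3 mg cells. Sealed plates incubated at 37 °C in a wet box. Growth was read visually under high magnification at 3 days and again 7 days later. MIC is the lowest concentration giving complete growth inhibition.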

[2] = Cytotoxicity against African green monkey Vero cells assessed as reduction in cell viability after 72 hrs by MTT assay; format: cell-based; conditions: chlorocebus sabaeus
In short: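 VERO cells kept in MEM with Earle's salts + 10% FBS, 37 °C, 5% CO2; seeded 1×10^4 cells/well, recovered 24 h, then medium swapped for assay medium with compound (DMSO-dissolved, 1000 to 4 μg/mL) or drug-free. Viability by MTT after 72 h exposure; CC50 calculated by Bliss analysis.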

[3] = test system: Mycobacterium tuberculosis; test: Potency index, ratio of rifampicin MIC90 to compound MIC90 for Mycobacterium tuberculosis H37Rv; format: functional
[4] = test system: Mycobacterium tuberculosis; test: Potency index, ratio of gatifloxacin MIC90 to compound MIC90 for Mycobacterium tuberculosis H37Rv; format: functional

Structure (SMILES)	MIC90 [1] [µg/mL]	CC50 at 72 h [2] [µg/mL]	Ratio [3]	Ratio [4]
COc1c(N2CCN(Cc3cn(CCN4C(=O)/C(=N\O)c5cc(Cl)ccc54)nn3)C(C)C2)c(F)cc2c(=O)c(C(=O)O)cn(C3CC3)c12 (centres undefined)	0.78 (≈ 1.15 µM)	31.2 (≈ 45.9 µM)	–	–
COc1c(N2CCN(Cc3cn(CCN4C(=O)C(=O)c5ccccc54)nn3)C(C)C2)c(F)cc2c(=O)c(C(=O)O)cn(C3CC3)c12 (centres undefined)	1.56 (≈ 2.48 µM)	125 (≈ 199 µM)	–	–
CO[C@H]1/C=C/O[C@@]2(C)Oc3c(C)c(O)c4c(O)c(c(/C=N/N5CCN(C)CC5)c(O)c4c3C2=O)NC(=O)/C(C)=C\C=C\[C@H](C)[C@H](O)[C@@H](C)[C@@H](O)[C@@H](C)[C@H](OC(C)=O)[C@@H]1C [RIFAMPIN]	0.39 (≈ 0.474 µM)	–	–	–
NNC(=O)c1ccncc1 [ISONIAZID]	0.05 (≈ 0.365 µM)	–	–	–
COc1c(N2CCN(Cc3cn(CCN4C(=O)/C(=N\O)c5cc(C)ccc54)nn3)C(C)C2)c(F)cc2c(=O)c(C(=O)O)cn(C3CC3)c12 (centres undefined)	6.25 (≈ 9.49 µM)	62.5 (≈ 94.9 µM)	–	–
COc1c(N2CCN(Cc3cn(CCN4C(=O)C(=O)c5cc(F)ccc54)nn3)C(C)C2)c(F)cc2c(=O)c(C(=O)O)cn(C3CC3)c12 (centres undefined)	0.78 (≈ 1.2 µM)	125 (≈ 193 µM)	–	–
COc1c(N2CCN(Cc3cn(CCN4C(=O)C(=O)c5cc(Cl)ccc54)nn3)C(C)C2)c(F)cc2c(=O)c(C(=O)O)cn(C3CC3)c12 (centres undefined)	0.39 (≈ 0.587 µM)	62.5 (≈ 94.1 µM)	–	–
COc1c(N2CCN(Cc3cn(CCN4C(=O)/C(=N\O)c5ccccc54)nn3)C(C)C2)c(F)cc2c(=O)c(C(=O)O)cn(C3CC3)c12 (centres undefined)	3.12 (≈ 4.84 µM)	250 (≈ 388 µM)	–	–
CO/N=C1\C(=O)N(CCn2cc(CN3CCN(c4c(F)cc5c(=O)c(C(=O)O)cn(C6CC6)c5c4OC)CC3C)nn2)c2ccc(Cl)cc21 (centres undefined)	0.1 (≈ 0.144 µM)	7.8 (≈ 11.3 µM)	4 - 8	4 - 8
CO/N=C1\C(=O)N(CCn2cc(CN3CCN(c4c(F)cc5c(=O)c(C(=O)O)cn(C6CC6)c5c4OC)CC3C)nn2)c2ccc(F)cc21 (centres undefined)	0.2 (≈ 0.296 µM)	7.8 (≈ 11.5 µM)	–	–
CO/N=C1\C(=O)N(CCn2cc(CN3CCN(c4c(F)cc5c(=O)c(C(=O)O)cn(C6CC6)c5c4OC)CC3C)nn2)c2ccccc21 (centres undefined)	0.78 (≈ 1.18 µM)	62.5 (≈ 94.9 µM)	–	–
COc1c(N2CCN(Cc3cn(CCN4C(=O)C(=O)c5cc(C)ccc54)nn3)C(C)C2)c(F)cc2c(=O)c(C(=O)O)cn(C3CC3)c12 (centres undefined)	1.56 (≈ 2.42 µM)	250 (≈ 388 µM)	–	–
COc1c(N2CCNC(C)C2)c(F)cc2c(=O)c(C(=O)O)cn(C3CC3)c12 (centres undefined) [GATIFLOXACIN]	0.78 (≈ 2.08 µM)	–	–	–
CO/N=C1\C(=O)N(CCn2cc(CN3CCN(c4c(F)cc5c(=O)c(C(=O)O)cn(C6CC6)c5c4OC)CC3C)nn2)c2ccc(C)cc21 (centres undefined)	1.56 (≈ 2.32 µM)	31.2 (≈ 46.4 µM)	–	–
COc1c(N2CCN(Cc3cn(CCN4C(=O)/C(=N\O)c5cc(F)ccc54)nn3)C(C)C2)c(F)cc2c(=O)c(C(=O)O)cn(C3CC3)c12 (centres undefined)	1.56 (≈ 2.35 µM)	7.8 (≈ 11.8 µM)	–	–
